Experimental data: ChEMBL document CHEMBL4118150, “2-Methylacrylamide as a bioisoster of thiourea group for 1,3-dibenzylthioureido TRPV1 receptor antagonists” (Bioorg Med Chem Lett, 2018)

How the values were obtained:
[1] = biological target: T1, Transient receptor potential cation channel subfamily V member 1 (Rattus norvegicus, UniProt O35433); assay: Antagonist activity at TRPV1 in neonatal rat DRG neurons assessed as inhibition of capsaicin-induced intracellular calcium after 10 mins in presence of 45Ca2+ by Beckman CP scintillation counting method; format: cell-based
T1 sequence (O35433 whole entry): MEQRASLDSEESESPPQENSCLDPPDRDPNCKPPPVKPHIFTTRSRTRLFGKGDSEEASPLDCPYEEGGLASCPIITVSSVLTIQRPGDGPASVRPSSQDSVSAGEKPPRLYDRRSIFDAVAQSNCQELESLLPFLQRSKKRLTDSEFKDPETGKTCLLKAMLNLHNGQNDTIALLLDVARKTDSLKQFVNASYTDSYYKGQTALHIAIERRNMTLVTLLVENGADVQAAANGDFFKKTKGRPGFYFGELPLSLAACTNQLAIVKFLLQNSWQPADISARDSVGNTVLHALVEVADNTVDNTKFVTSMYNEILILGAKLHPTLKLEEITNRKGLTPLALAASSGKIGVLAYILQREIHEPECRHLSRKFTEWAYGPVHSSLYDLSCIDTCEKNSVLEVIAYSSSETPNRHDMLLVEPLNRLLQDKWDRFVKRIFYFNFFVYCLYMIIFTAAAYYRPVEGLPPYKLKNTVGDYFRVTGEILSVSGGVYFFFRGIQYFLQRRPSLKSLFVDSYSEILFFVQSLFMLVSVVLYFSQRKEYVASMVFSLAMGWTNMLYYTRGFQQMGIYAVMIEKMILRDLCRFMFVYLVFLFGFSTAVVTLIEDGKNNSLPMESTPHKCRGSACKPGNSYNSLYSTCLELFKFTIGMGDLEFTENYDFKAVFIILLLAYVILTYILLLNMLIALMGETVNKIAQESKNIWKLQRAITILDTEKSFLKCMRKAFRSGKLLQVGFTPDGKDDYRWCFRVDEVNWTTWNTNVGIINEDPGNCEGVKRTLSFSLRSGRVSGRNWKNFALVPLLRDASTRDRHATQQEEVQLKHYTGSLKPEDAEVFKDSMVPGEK
Method in brief: (§1)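 45Ca2+ uptake in cultured spinal sensory neurons from neonatal rat. Antagonist mode: derivatives were tested against 0.5 μM capsaicin, and IC50 is the concentration that cuts the capsaicin response by 50%. Agonist mode: EC50 is the concentration giving 50% of the maximal response. Values were estimated from at least 3 replicates at each concentration.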

[2] = biological target: T1, Transient receptor potential cation channel subfamily V member 1; assay: Agonist activity at TRPV1 in neonatal rat DRG neurons assessed as increase in calcium influx after 10 mins in presence of 45Ca2+ by Beckman CP scintillation counting method; method in brief: as §1
[3] = biological target: Transient receptor potential cation channel subfamily V member 1 (Rattus norvegicus) (UniProt O35433); assay: Potency index, ratio of IC50 for ATC-120 to IC50 for test compound for antagonist activity at TRPV1 in neonatal rat DRG neurons
Sequence of Transient receptor potential cation channel subfamily V member 1 (Rattus norvegicus) (O35433 whole entry): as above

Structure (SMILES) | IC50 [1] [µM] | EC50 [2] [µM] | Ratio IC50 [3]
C[C@@H](NC(=S)/C=C/c1ccc(C(C)(C)C)cc1)c1ccc(NS(C)(=O)=O)cc1 | 5 | > 100 | –
CC(Cc1ccc(C(C)(C)C)cc1)C(=O)N[C@H](C)c1ccc(NS(C)(=O)=O)cc1 (mixture of isomers) | 0.27 | > 100 | –
C[C@@H](NC(=O)COc1ccc(C(C)(C)C)cc1)c1ccc(NS(C)(=O)=O)cc1 | – | > 100 | –
C[C@@H](N/C(COc1ccc(C(C)(C)C)cc1)=N/C#N)c1ccc(NS(C)(=O)=O)cc1 | – | > 100 | –
C[C@@H](NC(=S)COc1ccc(C(C)(C)C)cc1)c1ccc(NS(C)(=O)=O)cc1 | – | > 100 | –
C[C@@H](NC(=O)NCc1ccc(C(C)(C)C)cc1)c1ccc(NS(C)(=O)=O)cc1 | 0.68 | > 100 | –
C[C@@H](NC(=O)/C=C/c1ccc(C(C)(C)C)cc1)c1ccc(NS(C)(=O)=O)cc1 | 0.16 | > 100 | –
C[C@@H](NC(=O)COc1ccc(C(C)(C)C)cc1)c1ccc(NS(C)(=O)=O)c(F)c1 | – | > 100 | –
C[C@@H](NC(=S)CCc1ccc(C(C)(C)C)cc1)c1ccc(NS(C)(=O)=O)cc1 | 0.3 | > 100 | –
C[C@@H](NC(=O)C#Cc1ccc(C(C)(C)C)cc1)c1ccc(NS(C)(=O)=O)cc1 | – | > 100 | –
C=Cc1cc([C@@H](C)NC(=O)/C(C)=C/c2ccc(C(C)(C)C)cc2)ccc1NS(C)(=O)=O | – | > 100 | 2
C[C@@H](NC(=S)NCc1ccc(C(C)(C)C)cc1)c1ccc(NS(C)(=O)=O)cc1 | – | > 100 | –
C/C(=C\c1ccc(C(C)(C)C)cc1)C(=O)N[C@H](C)c1ccc(NS(C)(=O)=O)cc1 | – | > 100 | –
C/C(=C\c1ccc(C(C)(C)C)cc1)C(=O)N[C@H](C)c1ccc(NS(C)(=O)=O)c(F)c1 | – | > 100 | –
C[C@@H](NC(=O)CCc1ccc(C(C)(C)C)cc1)c1ccc(NS(C)(=O)=O)cc1 | 0.24 | > 100 | –
